Assay results taken from ChEMBL document CHEMBL1158167, “Synthesis, binding properties and receptor docking of 4-halo-6-[2-(4-arylpiperazin-1-yl)ethyl]-1H-benzimidazoles, mixed ligands of D2 and 5-HT1A receptors” (Eur J Med Chem, 2008).

Legend:
[1] = Displacement of [3H]8-OH-DPAT from 5HT1A receptor in bovine hippocampi synaptosomal membrane by liquid scintillation spectrometry; assay type: tissue-based, Bos taurus, Hippocampus
D(1A) dopamine receptor = D(1A) dopamine receptor (Bos taurus, UniProt Q95136); test: Displacement of [3H]SCH23390 from dopamine D1 receptor in bovine caudate nuclei synaptosomal membrane by liquid scintillation spectrometry
Sequence of D(1A) dopamine receptor (Q95136 whole entry): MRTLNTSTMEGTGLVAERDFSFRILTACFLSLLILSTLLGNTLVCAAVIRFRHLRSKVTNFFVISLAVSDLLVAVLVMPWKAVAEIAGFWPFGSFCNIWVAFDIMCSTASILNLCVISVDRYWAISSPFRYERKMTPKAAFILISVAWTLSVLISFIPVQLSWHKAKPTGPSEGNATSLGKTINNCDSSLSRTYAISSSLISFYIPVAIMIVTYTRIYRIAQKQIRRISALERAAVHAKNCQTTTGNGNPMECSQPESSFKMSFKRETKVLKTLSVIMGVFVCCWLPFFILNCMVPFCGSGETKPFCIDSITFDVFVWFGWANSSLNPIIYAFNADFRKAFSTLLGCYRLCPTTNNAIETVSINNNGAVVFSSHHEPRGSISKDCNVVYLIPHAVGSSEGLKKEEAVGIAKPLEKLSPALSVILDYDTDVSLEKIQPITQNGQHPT

D(2) dopamine receptor = D(2) dopamine receptor (Bos taurus, UniProt P20288); test: Displacement of [3H]Spiperone from dopamine D2 receptor in bovine caudate nuclei synaptosomal membrane by liquid scintillation spectrometry
Sequence of D(2) dopamine receptor (P20288 whole entry): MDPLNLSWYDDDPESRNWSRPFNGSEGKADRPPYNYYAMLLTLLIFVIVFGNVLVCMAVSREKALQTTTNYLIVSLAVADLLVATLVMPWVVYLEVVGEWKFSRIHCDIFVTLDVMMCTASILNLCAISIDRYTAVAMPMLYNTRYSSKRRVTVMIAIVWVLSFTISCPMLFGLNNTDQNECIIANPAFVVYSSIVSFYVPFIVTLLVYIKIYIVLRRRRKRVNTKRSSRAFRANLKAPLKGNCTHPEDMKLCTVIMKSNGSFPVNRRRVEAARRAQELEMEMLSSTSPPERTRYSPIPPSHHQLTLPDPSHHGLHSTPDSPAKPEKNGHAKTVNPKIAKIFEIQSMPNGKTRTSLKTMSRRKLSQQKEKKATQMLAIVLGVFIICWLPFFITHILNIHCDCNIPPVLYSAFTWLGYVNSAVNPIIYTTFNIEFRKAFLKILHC
Procedure, shortened: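 Membranes (0.7 mg/ml protein) incubated 20 min at 37 °C with 0.2 nM [3H]spiperone and 8–10 test compound concentrations (10^-5–10^-10 M). Ketanserin […] blocks 5-HT2 sites. Nonspecific binding defined with […] (+)-butaclamol. GF/C filtration, scintillation counting. Ki; 3–4 experiments in triplicate.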

Compound | Ki [1] [µM] | Ki (D(1A) dopamine receptor) [µM] | Ki (D(2) dopamine receptor) [µM]
c1ccc(N2CCN(CCc3ccc4nc[nH]c4c3)CC2)cc1 | 0.197 | > 1 | 0.138
Clc1cc(CCN2CCN(c3ncccn3)CC2)cc2[nH]cnc12 | 0.53 | > 1 | 0.55
COc1ccccc1N1CCN(CCc2ccc3nc[nH]c3c2)CC1 | 0.0203 |  | 0.0131
Clc1ccccc1N1CCN(CCc2cc(Cl)c3nc[nH]c3c2)CC1 | 0.0456 | > 1 | 0.0191
Clc1ccccc1N1CCN(CCc2ccc3nc[nH]c3c2)CC1 | 0.243 |  | 0.0597
Clc1cc(CCN2CCN(c3ccccc3)CC2)cc2[nH]cnc12 | 0.0896 | > 1 | 0.0847
COc1ccccc1N1CCN(CCc2cc(Cl)c3nc[nH]c3c2)CC1 | 0.0052 | > 1 | 0.00549
Brc1cc(CCN2CCN(c3ccccc3)CC2)cc2[nH]cnc12 | 0.0241 | > 1 | 0.0619
Brc1cc(CCN2CCN(c3ncccn3)CC2)cc2[nH]cnc12 | 0.129 | > 1 | 0.0267
c1cnc(N2CCN(CCc3ccc4nc[nH]c4c3)CC2)nc1 | > 1 |  | > 1
FC(F)(F)c1cccc(N2CCN(CCc3cc(Br)c4nc[nH]c4c3)CC2)c1 | 0.00014 | > 1 | 0.00577
FC(F)(F)c1cccc(N2CCN(CCc3ccc4nc[nH]c4c3)CC2)c1 | 0.033 | > 1 | 0.273
FC(F)(F)c1cccc(N2CCN(CCc3cc(Cl)c4nc[nH]c4c3)CC2)c1 | 0.0207 | > 1 | 0.2
COc1ccccc1N1CCN(CCc2cc(Br)c3nc[nH]c3c2)CC1 | 0.0014 | > 1 | 0.00056
Clc1ccccc1N1CCN(CCc2cc(Br)c3nc[nH]c3c2)CC1 | 0.0896 | > 1 | 0.0847
